In ChEMBL document CHEMBL2040780, “Antiarrhythmic properties of phenylpiperazine derivatives of phenytoin with α₁-adrenoceptor affinities” (Bioorg Med Chem, 2012):

Experiments:
[1] = system: Rattus norvegicus; test: Antiarrhythmic activity in Wistar rat assessed as effect on heart beat at 5 mg/kg, iv after 1 min; type: functional
Method in brief: (§1)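 Male Wistar rats (180–250 g), anaesthetised with thiopental 60 mg/kg ip. Compound given iv in water at 10 mg/kg, or at a lower starting dose of 5 or 2.5 mg/kg. Standard lead II ECG recorded at 50 mm/s just before dosing and at 1, 5 and 15 min after. Heart rate and P–Q, Q–T and QRS intervals were read. n=6 per group, mean ± SEM, one-way ANOVA.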

[2] = system: Rattus norvegicus; test: Antiarrhythmic activity in Wistar rat assessed as effect on heart beat at 5 mg/kg, iv after 5 mins; type: functional; method in brief: as §1
[3] = system: Rattus norvegicus; test: Antiarrhythmic activity in Wistar rat assessed as effect on heart beat at 5 mg/kg, iv after 15 mins; type: functional; method in brief: as §1
[4] = system: Rattus norvegicus; test: Cardiotoxicity in Wistar rat assessed as effect on P-Q interval at 5 mg/kg, iv after 1 min; type: toxicity, organism-based; design: dose 5 mg/kg, route intravenous; conditions: in vivo; method in brief: as §1
[5] = system: Rattus norvegicus; test: Cardiotoxicity in Wistar rat assessed as effect on P-Q interval at 5 mg/kg, iv after 5 mins; type: toxicity, organism-based; design: dose 5 mg/kg, route intravenous; conditions: in vivo; method in brief: as §1
[6] = system: Rattus norvegicus; test: Cardiotoxicity in Wistar rat assessed as effect on P-Q interval at 5 mg/kg, iv after 15 mins; type: toxicity, organism-based; design: dose 5 mg/kg, route intravenous; conditions: in vivo, 0.25 h; method in brief: as §1
[7] = system: Rattus norvegicus; test: Cardiotoxicity in Wistar rat assessed as effect on Q-T interval at 5 mg/kg, iv after 1 min; type: toxicity, organism-based; design: dose 5 mg/kg, route intravenous; conditions: in vivo; method in brief: as §1
[8] = system: Rattus norvegicus; test: Cardiotoxicity in Wistar rat assessed as effect on Q-T interval at 5 mg/kg, iv after 5 mins; type: toxicity, organism-based; design: dose 5 mg/kg, route intravenous; conditions: in vivo; method in brief: as §1
[9] = system: Rattus norvegicus; test: Cardiotoxicity in Wistar rat assessed as effect on Q-T interval at 5 mg/kg, iv after 15 mins; type: toxicity, organism-based; design: dose 5 mg/kg, route intravenous; conditions: in vivo, 0.25 h; method in brief: as §1
[10] = system: Rattus norvegicus; test: Cardiotoxicity in Wistar rat assessed as effect on QRS interval at 5 mg/kg, iv after 1 min; type: toxicity, organism-based; design: dose 5 mg/kg, route intravenous; conditions: in vivo; method in brief: as §1
[11] = system: Rattus norvegicus; test: Cardiotoxicity in Wistar rat assessed as effect on QRS interval at 5 mg/kg, iv after 5 mins; type: toxicity, organism-based; design: dose 5 mg/kg, route intravenous; conditions: in vivo; method in brief: as §1
[12] = system: Rattus norvegicus; test: Cardiotoxicity in Wistar rat assessed as effect on QRS interval at 5 mg/kg, iv after 15 mins; type: toxicity, organism-based; design: dose 5 mg/kg, route intravenous; conditions: in vivo, 0.25 h; method in brief: as §1
[13] = system: Rattus norvegicus; test: Hypotensive activity in normotensive Wistar rat assessed as decrease in systolic blood pressure at 2.5 to 10 mg/kg, iv at 1 min; type: organism-based, Artery; design: dose 2.5-10 mg/kg, route intravenous; conditions: in vivo
Method in brief: (§2)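 Right carotid artery cannulated with heparin-saline-filled tubing for blood pressure recording. After 5 min stabilisation, compound injected iv into the caudal vein (2.5–10 mg/kg, 1 ml/kg). Systolic and diastolic pressure followed for 60 min. n=6 per group, mean ± SEM, one-way ANOVA.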

[14] = system: Rattus norvegicus; test: Hypotensive activity in normotensive Wistar rat assessed as decrease in diastolic blood pressure at 2.5 to 10 mg/kg, iv at 1 min; type: organism-based, Artery; design: dose 2.5-10 mg/kg, route intravenous; conditions: in vivo; method in brief: as §2
[15] = system: Rattus norvegicus; test: Hypotensive activity in normotensive Wistar rat assessed as decrease in systolic blood pressure at 2.5 to 10 mg/kg, iv after 1 min measured up to 60 mins; type: organism-based, Artery; design: dose 2.5-10 mg/kg, route intravenous; conditions: in vivo; method in brief: as §2
[16] = system: Rattus norvegicus; test: Hypotensive activity in normotensive Wistar rat assessed as decrease in diastolic blood pressure at 2.5 to 10 mg/kg, iv after 1 min measured up to 60 mins; type: organism-based, Artery; design: dose 2.5-10 mg/kg, route intravenous; conditions: in vivo; method in brief: as §2
[17] = target: T1, Adrenergic receptor alpha-1 (Rattus norvegicus, UniProt P15823+P23944+P43140); test: Displacement of [3H]prazosin from alpha1 adrenoceptor in rat cerebral cortex after 30 mins by microbeta scintillation counting; type: tissue-based
T1 sequence (P15823 whole entry): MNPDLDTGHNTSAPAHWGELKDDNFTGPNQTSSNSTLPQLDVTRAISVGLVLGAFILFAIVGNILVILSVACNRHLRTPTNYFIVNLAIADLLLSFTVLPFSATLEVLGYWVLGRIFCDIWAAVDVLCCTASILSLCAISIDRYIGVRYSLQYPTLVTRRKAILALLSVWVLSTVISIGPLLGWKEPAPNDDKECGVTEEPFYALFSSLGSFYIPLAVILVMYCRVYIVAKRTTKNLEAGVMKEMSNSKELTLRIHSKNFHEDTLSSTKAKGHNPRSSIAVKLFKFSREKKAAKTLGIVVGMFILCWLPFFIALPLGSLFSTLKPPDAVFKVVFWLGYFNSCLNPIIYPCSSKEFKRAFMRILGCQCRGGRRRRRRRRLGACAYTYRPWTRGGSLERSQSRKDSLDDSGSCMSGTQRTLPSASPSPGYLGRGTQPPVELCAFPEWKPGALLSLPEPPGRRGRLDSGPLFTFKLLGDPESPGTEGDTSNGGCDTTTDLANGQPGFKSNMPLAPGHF
T1 sequence (P23944 whole entry): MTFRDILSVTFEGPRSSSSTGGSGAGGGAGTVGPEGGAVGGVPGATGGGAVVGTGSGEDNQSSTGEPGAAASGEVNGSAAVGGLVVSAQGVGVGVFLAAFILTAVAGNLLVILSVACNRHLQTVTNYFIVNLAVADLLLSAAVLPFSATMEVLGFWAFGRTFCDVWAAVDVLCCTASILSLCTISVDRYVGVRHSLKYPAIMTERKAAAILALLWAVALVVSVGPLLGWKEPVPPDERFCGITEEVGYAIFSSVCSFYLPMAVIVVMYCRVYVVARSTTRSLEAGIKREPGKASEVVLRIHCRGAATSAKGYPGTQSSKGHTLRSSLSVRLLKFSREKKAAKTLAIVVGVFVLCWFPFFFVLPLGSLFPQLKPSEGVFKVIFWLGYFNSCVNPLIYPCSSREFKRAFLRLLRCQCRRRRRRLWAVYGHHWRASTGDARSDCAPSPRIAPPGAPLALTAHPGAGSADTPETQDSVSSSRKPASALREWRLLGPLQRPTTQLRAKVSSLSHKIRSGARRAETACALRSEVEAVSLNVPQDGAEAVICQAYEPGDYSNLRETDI
T1 sequence (P43140 whole entry): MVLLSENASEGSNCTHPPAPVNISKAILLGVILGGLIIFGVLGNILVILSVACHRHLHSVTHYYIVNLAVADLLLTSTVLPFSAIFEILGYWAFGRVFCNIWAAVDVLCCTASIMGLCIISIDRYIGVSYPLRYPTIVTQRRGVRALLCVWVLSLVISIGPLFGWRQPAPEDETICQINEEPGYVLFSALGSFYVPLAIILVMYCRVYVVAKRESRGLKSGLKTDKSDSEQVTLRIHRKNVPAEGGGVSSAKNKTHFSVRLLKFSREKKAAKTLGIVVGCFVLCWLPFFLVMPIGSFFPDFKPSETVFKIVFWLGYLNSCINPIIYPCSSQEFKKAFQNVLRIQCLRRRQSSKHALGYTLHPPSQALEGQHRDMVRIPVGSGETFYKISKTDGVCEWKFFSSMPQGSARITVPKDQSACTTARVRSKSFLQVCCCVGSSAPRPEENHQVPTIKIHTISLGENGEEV
Method in brief: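 Rat cerebral cortex homogenised in ice-cold 50 mM Tris-HCl (pH 7.6 at 25 °C), washed twice at 20000×g and resuspended at 10 mg wet weight/ml. Incubated with [3H]prazosin (19.5 Ci/mmol) and test compound for 30 min at 25 °C. Nonspecific binding defined with 10 µM phentolamine. GF/B filtration, scintillation counting, three-parameter logistic competition fit.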

Row | Ki [17] | pKi [17] | SMILES | Activity [1] | Activity [2] | Activity [3] | Activity [4] | Activity [5] | Activity [6] | Activity [7] | Activity [8] | Activity [9] | Activity [10] | Activity [11] | Activity [12] | Activity [13] | Activity [14] | Activity [15] | Activity [16]
1 | – | – | COC(=O)CN1C(=O)N(CC(O)CN2CCN(c3ccccc3)CC2)C(c2ccccc2)(c2ccccc2)C1=O.Cl (racemic) | 246 min⁻¹ | 261 min⁻¹ | 272 min⁻¹ | 72 ms | 65.2 ms | 64 ms | 97 ms | 81 ms | 74 ms | 33 ms | 26 ms | 22 ms | Toxic | Toxic | Non-toxic | Non-toxic
2 | 0.3547 µM | 6.45 | COC(=O)CN1C(=O)N(CC(O)CN2CCN(c3ccccc3Cl)CC2)C(c2ccccc2)(c2ccccc2)C1=O.Cl (racemic) | 290 min⁻¹ | 256 min⁻¹ | 268 min⁻¹ | 62 ms | 63 ms | 59 ms | 76 ms | 76 ms | 69 ms | 16 ms | 15 ms | 17 ms | Toxic | Toxic | Non-toxic | Non-toxic
